Shown are actives, neighbours in structure and some others; about 9.6% of the full set was active somewhere.
HCT116 PTEN-null – growth suppressors of cells with PTEN tumor suppressor deletion; HCT116 PTEN-null viability, CellTiter-Glo, 60 h; active compounds read low; viability, % at 10 µM; 140,000 tested, 1.2% active; AID 827;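 active = viability at or below a set limit, 4 SD under the median of all tested compounds, cut at about 3.7% in these data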;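 also: PTEN knockout HCT116 line with beta catenin targeted HCT116 as companion control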
PMI act satM6P – increases human PMI activity with near-saturating mannose 6-phosphate; P34949; coupled PMI enzyme assay, resazurin fluorescence, 20 min; active compounds read high; 1 = untreated enzyme, 0 = substrate-free blank; activation factor at 20 µM; 190,000 tested, 0.34% active; AID 1216;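 active = activation factor of 2 or more at 20 µM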
Target sequence (P34949 whole entry, looked up): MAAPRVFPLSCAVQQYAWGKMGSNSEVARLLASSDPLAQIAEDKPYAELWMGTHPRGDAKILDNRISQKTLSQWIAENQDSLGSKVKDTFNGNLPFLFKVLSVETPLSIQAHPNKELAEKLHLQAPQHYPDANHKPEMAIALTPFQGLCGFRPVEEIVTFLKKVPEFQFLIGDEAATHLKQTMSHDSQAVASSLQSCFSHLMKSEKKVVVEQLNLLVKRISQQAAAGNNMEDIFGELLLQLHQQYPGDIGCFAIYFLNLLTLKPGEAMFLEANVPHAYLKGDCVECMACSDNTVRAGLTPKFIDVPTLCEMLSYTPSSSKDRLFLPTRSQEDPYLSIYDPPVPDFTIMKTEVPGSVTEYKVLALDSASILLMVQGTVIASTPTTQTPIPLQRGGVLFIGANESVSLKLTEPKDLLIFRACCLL
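Material: human phosphomannose isomerase with PGI, G6PDH, diaphorase coupling enzymes / Reagent: Man-6-P substrate 1.0 mM / Dosing: single compound dose of 20 µM, 1% DMSO final / Incubation: enzyme reaction with compound 20 min at room temperature / Signal: resorufin fluorescence (Ex 544/Em 590 nm) from resazurin via diaphorase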
Lmaj promast – inhibitors of Leishmania major promastigote growth. Leishmania major promastigotes, resazurin fluorescence viability. inhibition, % at 10 µM. 200,000 tested, 9% active; in the data active = inhibition above about 50%;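 also: promastigotes grown with compound for 44 hours at 28 °C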
bCat KO growth – beta-catenin-lacking colon tumor cell growth suppression; HCT116 beta-catenin knockout viability, CellTiter-Glo, 60 h; active compounds read low; viability, % at 10 µM; AID 818; 140,000 tested, 1.5% active;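 active = viability at or under a set limit, the compound median less 4 SD, cut at about 6% in these data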;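 also: 0% = Hyamine 1622 control at 20 µM and 100% = untreated cell control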
PMI act – activators of human phosphomannose isomerase; P34949; purified human PMI, coupled resazurin fluorescence, 20 min; active compounds read high; 1 = vehicle control, 0 substrate-free wells; activation factor at 20 µM; 190,000 tested, 0.005% active; AID 1214;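 active = activation factor of 2 or more at 20 µM, relative to plate controls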
Starred values were filed as active, the others as inactive; nt = not tested or not shown.

SMILES	HCT116 PTEN-null	PMI act satM6P	Lmaj promast	bCat KO growth	PMI act
CCn1c2ccccc2c2cc(NC(=O)CSc3nccc(=O)[nH]3)ccc21	nt	0.9	89.6*	nt	1
CC(C)(C)NS(=O)(=O)c1ccc(NC(=O)C(Sc2ccccc2)c2ccccc2)cc1 (configuration not stated)	1.6*	0.8	55.7*	1.6*	0.8
Cc1ccccc1-n1nc(C)c2cc(C(=O)N3CCN(S(=O)(=O)c4ccc(F)cc4)CC3)sc21	67.9	0.9	52.5*	69.0	0.8
O=C(NC(=S)N(Cc1ccccc1)Cc1ccccc1)c1ccccc1F	54.0	1	1.2	40.2	0.9
CC(C)CC(=O)NC(=S)Nc1ccc(S(=O)(=O)Nc2nccs2)cc1	102.2	0.9	54.8*	97.9	0.9
Cc1cccc(N2CCN(Cc3nc(CC4CC4)no3)CC2)n1	nt	1	-3.1	nt	0.9
COC(=O)c1cccc(Oc2cccc(C(F)(F)F)c2)n1	nt	1	-1.2	nt	1.1
Cc1ccc(N2CCN(CC3CC=CCC3)CC2)cc1 (configuration not stated)	105.7	1	96.7*	94.2	1
CCc1ccc(/C=N/NC(=O)c2cc(C3CC3)nc3ccc(Br)cc23)s1	14.2	1.1	18.2	19.1	1.1
Cc1cc(Oc2ccccc2)nc(NCc2ccccc2)n1	48.4	0.9	9.8	62.8	0.9
Cc1ccc(OCCOC(=O)CCc2nc3ccccc3c(=O)[nH]2)cc1	nt	1	-11.5	nt	1
CCCn1cc2c(c1-c1cccc(C)c1)c(=O)n(C)c(=O)n2C	101.9	1.1	-3.6	89.3	1
Cn1nnc(NCc2cc(Br)ccc2OCc2cccs2)n1	88.9	0.9	89.3*	88.0	0.9
CC(C)N(C(=O)COC(=O)c1cncc(Br)c1)C(C)C	nt	0.9	1.6	nt	0.9
COc1cccc(NC(=S)NN=C2CCC(C(C)(C)C)CC2)c1 (configuration not stated)	nt	2.1*	-2.8	nt	1.5
O=C(Nc1ccc(Cl)c([N+](=O)[O-])c1)C(Sc1ccccc1)c1ccccc1 (configuration not stated)	3.2*	0.8	35.1	3.6*	0.8
Cc1ccc(C(=O)CN2/C(=C(\O)c3ccccc3)C(=O)c3ccccc3S2(=O)=O)c(C)c1	34.9	1	82.2*	39.7	0.9
c1ccc(-c2nnc(-c3ccccn3)nc2NC2CCCCC2)cc1	7.2	1.1	100.3*	4.0*	1.1
Cc1cnc(NC(=O)c2cc3c(C)nn(Cc4ccccc4Cl)c3s2)s1	75.8	1	60.1*	83.8	0.9
COC(=O)/C=C/C(=O)Nc1cccc(C(F)(F)F)c1	70.8	0.9	6.3	67.5	1
c1ccc(-c2nc(NCc3cccnc3)c3oc4ccccc4c3n2)cc1	52.3	1.1	87.9*	57.8	1
O=C(c1ccccc1)c1cccc(NC(=O)c2ccco2)c1	70.7	0.8	96.9*	79.4	0.9
C(=N\Nc1nc(Nc2ccccc2)nc(N2CCCCC2)n1)/c1ccco1	nt	0.8	36.4	nt	0.8
Cc1cc2nc(-c3ccc(SCC(=O)N4CCOCC4)nc3)[nH]c2cc1C	32.0	1	60.2*	36.2	0.9
CCc1ccc(S(=O)(=O)Nc2cc(SCC(=O)O)c(O)c3ccccc23)cc1	nt	0.9	98.6*	nt	1.1
SMILES	HCT116 PTEN-null	PMI act satM6P	Lmaj promast	bCat KO growth	PMI act
O=C(N/N=C/c1cccnc1)C1CC1(c1ccccc1)c1ccccc1 (configuration not stated)	nt	0.8	12.9	nt	1
Cc1nn(C)cc1CN(C)S(=O)(=O)c1cccc([N+](=O)[O-])c1	nt	0.9	7.3	nt	0.9
Cn1c2c(c(=O)n(C)c1=O)C(C(F)(F)F)(C(F)(F)F)N=C(c1ccc(Cl)cc1)N2	4.2	1.1	100.0*	3.0*	1
CSc1nc(Cl)cc(N(CCO)CCO)n1	94.4	1.1	-5.5	96.4	1.1
COc1ccccc1OCc1ccc(C(=O)NC(C)(C)C)o1	92.9	0.9	3.1	92.3	0.9
CCCCC(=O)N/N=C/c1ccc(-c2ccc([N+](=O)[O-])cc2)o1	nt	0.8	14.1	nt	0.8
CN(C)/C=C/C(=O)c1ccc(N2CCN(c3ncc(C(F)(F)F)cc3Cl)CC2)cc1	10.0	0.9	1.1	2.1*	0.9
CC(/C=C/c1ccccc1)=N\Nc1nc(-c2ccccc2)cs1	94.3	0.9	69.1*	94.6	0.8
CCC(C)C(=O)Nc1nc(C)c(-c2csc(Nc3cc(Cl)ccc3OC)n2)s1 (configuration not stated)	82.7	0.7	42.5	96.8	0.6
O=C(O)c1cccc(N/N=C/c2cccnc2)c1	nt	2.5*	-14.8	nt	2*
COc1ccc(OC)c(NC(=O)CSc2nc3ccccc3cc2Cc2ccccc2)c1	78.9	1	82.1*	74.7	0.9
O=C(O)CCC(=O)NNc1nc2ccccc2nc1-c1ccccc1	nt	1.1	-1.9	nt	1
COC(=O)CNC(=O)C12CC3CC(C1)CC(c1ccc(C)cc1)(C3)C2	nt	0.9	-0.8	nt	0.9
Cc1cc(Cl)ccc1OCC(=O)N1CCCCC1	104.2	0.9	-3.7	108.4	0.9
Cc1sc2nc(C3CC3)nc(SCC(=O)N3CCCc4ccccc43)c2c1C	51.3	0.9	93.5*	58.8	0.9
Cc1ccc(C)c(S(=O)(=O)Nc2ccccc2C(=O)Nc2ccccc2N2CCOCC2)c1	91.1	0.9	4.4	96.0	0.8
COc1cccc(-c2nnc3n2N=C(C(C)(C)C)CS3)c1	4.2	1.1	5.2	5.5*	1.1
Cc1ccc(C(C)C)c(OCc2nn(CC(=O)c3ccc(OC(F)F)cc3)c3[n+]2CCCCC3)c1	nt	0.9	99.1*	nt	1
COc1cccc(C2=Nn3c(nnc3-c3ccccc3O)SC2)c1	83.5	1	-7.6	86.7	1
O=C(COc1ncnc2ccccc12)Nc1cccc(S(=O)(=O)N2CCOCC2)c1	96.9	0.9	2.7	93.9	0.9
COC(=O)C1=C(C)NC(C)=C(C(=O)OC)C1c1cn(-c2ccccc2)nc1-c1ccco1	51.0	0.7	64.4*	34.5	0.8
Cc1[nH][nH]c(=O)c1C(c1ccc(-c2ccc(F)cc2)o1)c1c(C)[nH][nH]c1=O	nt	0.6	99.4*	nt	0.9
Cc1cc(=O)n2[nH]c(-c3ccc(C(C)(C)C)cc3)cc2n1	65.3	0.9	100.0*	64.4	0.9
COCCNC(=O)c1ccccc1NC(=O)c1ccccc1N(C)S(=O)(=O)c1ccccc1	91.7	1.1	-0.2	87.7	0.9
N#C/C(=C\c1cn(-c2ccccc2)nc1-c1cccnc1)c1nnc2n1CCCCC2	98.4	0.9	12.3	93.9	0.9
